Bioassay records deposited in PubChem by several laboratories.
PTK2B oligo ant = antagonists of Pyk2 self-association, primary screen, Q293 cells, FERM NanoBiT luminescence, HTS; hits give low values; z-score (the deposit names both 25 µM and 10 µM); actives 0.83% (n = 99,000);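 active means Z-score of -3 or lower, scaled per plate to the spread of control and sample wells; inactive means z-score above -3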;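 further: negative z-score means lost luminescence so less FERM oligomerization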
Rev-RRE block = HIV-1 Rev-RRE binding inhibitors, primary screen, biochemical, FRET, protein-RNA interaction; Rev peptide-RRE RNA binding; actives 0.79% (n = 97,000); inhibition, % at 8 µM; P05866;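 active means inhibition above the screen-wide mean plus 3 SD, cut at about 35% in these data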;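 further: 0% = median DMSO wells and 100% = median Neomycin B control wells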
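Test system: Cy5-tagged RRE RNA duplex with fluorescein-tagged Rev peptide | Read-out: % inhibition of FRET ratio versus controls | Probe or stimulus: Labelled Rev peptide | Incubation: 5 min RNA-compound premix plus 15 min binding step, 25 °C | Technique: FRET fluorescence readout | Benchmarks: DMSO low control, neomycin B high control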
DAT uptake mod = changed hDAT dopamine uptake under cocaine IC80, either direction, primary screen, cocaine antagonist project, cell-based, LLC-PK1 hDAT, [14C]-dopamine uptake, MLSMR. Sodium-dependent dopamine transporter (Homo sapiens), Q01959. LLC-PK1 hDAT cells, [14C]-dopamine uptake with cocaine IC80; actives deviate in either direction. B-score at 10 µM. actives 1.3% (n = 110,000). AID 449768, 2010;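 active means Z score or B-score, a plate-position-corrected score, falls beyond the plate's 99.7% confidence bounds, in either direction; inactive means both scores lie inside the 99.7% bounds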;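 further: scored against the spread of the other compound wells on the same plate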
Cav3 T inh = Cav3.2 calcium influx blockers – cell-based, Fluo-4 calcium fluorescence, FDSS, MLSMR library, primary screen. Voltage-dependent T-type calcium channel subunit alpha-1H (Homo sapiens), O95180. B-score at 10 µM. Cav3.2-expressing cells; hits give low values. actives 4% (n = 100,000);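 active means single-dose well whose peak fluorescence ratio is a statistical outlier from its plate by either plate-standardised score or position-corrected B-score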
Phagocyt inh = inhibitors of macrophage phagocytosis, primary screen, imaging, J774A.1 cells, IgG beads. J774A.1 macrophage IgG-bead phagocytosis. inhibition, % at 5 µM. actives 0.07% (n = 110,000). AID 1029, 2008;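 active means inhibition above the mean of the plate negative controls plus 5 SD, cut at about 13% in these data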;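 further: phagocytic index as fraction of beads internalized from green versus red external bead signal; plate controls were DMSO negative control for no effect and cytochalasin-D positive control for full effect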
Measles CPE = compounds protecting cells from measles virus cytopathic effect, primary screen, measles RdRp inhibitor project, single point, MLSMR library, absorbance; Measles virus-infected cells, CPE protection; protection (pct of control), % at 4 µM; actives 1.5% (n = 140,000); in the data active means protection mostly above about 24%, no sharp cut-off; inactive means mostly below about 26%
* = called active by the depositor; [ ] = another dose, or the depositor's remark. In the library only some 5.9% were active in any assay of this set; here they are far more common.

Results for Cc1[nH]c2ccccc2c1C1(O)C(=O)N(C(C)C)c2ccccc21 (configuration not stated) ?
PTK2B oligo ant: -0.79; Rev-RRE block: 5; DAT uptake mod: 0.0095; Cav3 T inh: -2.9; Phagocyt inh: -1; Measles CPE: 3

What do the screens show for `CCOC(=O)NC(=O)CSc1nnnn1-c1ccc(Cl)cc1`?
PTK2B oligo ant: 0.23; Rev-RRE block: 1; DAT uptake mod: 0.026; Cav3 T inh: -0.24; Measles CPE: 42

Results for O=C(Nc1ccc(Nc2ccccc2)cc1)c1ccc(Br)o1 ?
PTK2B oligo ant: -0.65; Rev-RRE block: 0; Phagocyt inh: 1; Measles CPE: 0

What do the screens show for `Oc1sc(C=Nc2ccc(F)cc2)c2ccccc12`?
PTK2B oligo ant: -1.2; Rev-RRE block: 109*[fluorescence artefact?]; DAT uptake mod: 0.22; Cav3 T inh: -0.21; Phagocyt inh: 0; Measles CPE: 11

Results for CCN(CC)c1ccc(/C=C(/C#N)c2nc3ccc(C)cc3[nH]2)c(OC(C)C)c1 ?
PTK2B oligo ant: -3.1*; Rev-RRE block: 138*[fluorescence artefact?]; DAT uptake mod: -0.27; Cav3 T inh: -5.5*; Measles CPE: 3

What do the screens show for `O=C(NC(=S)Nc1ncc(Br)cc1Br)c1cncc(Br)c1`?
PTK2B oligo ant: 0.01; Rev-RRE block: -2; DAT uptake mod: 0.28; Cav3 T inh: 0.77; Phagocyt inh: 0; Measles CPE: 40*

How did Cc1ccc(NC(=O)CSCC(=O)N2c3ccccc3CCc3ccccc32)cc1 do in these assays?
PTK2B oligo ant: -1.2; Rev-RRE block: 1; DAT uptake mod: -0.014; Cav3 T inh: -4.9*; Phagocyt inh: -1; Measles CPE: 3

How did CCC(Sc1nc2n[nH]c(C)c2c(=N)n1-c1cccc(Cl)c1C)C(=O)N(CC)CC (configuration not stated) do in these assays?
PTK2B oligo ant: -3*; Rev-RRE block: 10; DAT uptake mod: 1.3; Cav3 T inh: 0.29; Phagocyt inh: 0; Measles CPE: 2

What do the screens show for `CCCOC(=O)Nc1nc2ccccc2o1`?
PTK2B oligo ant: -0.22; Rev-RRE block: 38*; DAT uptake mod: -0.75; Cav3 T inh: 0.16; Phagocyt inh: -1; Measles CPE: 3

How did Cc1csc(NC(=O)CSc2nnc(Cc3cccn3C)n2CCc2ccccc2)n1 do in these assays?
DAT uptake mod: 0.0079; Cav3 T inh: -8.4*; Phagocyt inh: 0; Measles CPE: 8

Results for O=C(CSc1nc(O)cc(=O)[nH]1)N1CCCc2ccccc21 ?
PTK2B oligo ant: 0.11; Rev-RRE block: 6; DAT uptake mod: 0.11; Cav3 T inh: 0.7; Phagocyt inh: 4; Measles CPE: 48*

Results for N#Cc1c(C(F)(F)F)cc(-c2ccc(Cl)cc2)[nH]c1=O ?
PTK2B oligo ant: 0.32; Rev-RRE block: -1; DAT uptake mod: 1; Cav3 T inh: -8.7*; Phagocyt inh: 0; Measles CPE: 3

What do the screens show for `COc1ccc(N(CC(=O)Nc2cccc(C)c2C)S(=O)(=O)c2c(C)n[nH]c2C)cc1`?
PTK2B oligo ant: -3.3*; Rev-RRE block: 5; DAT uptake mod: 1.1; Cav3 T inh: -0.35; Measles CPE: 10

Results for CCC(=O)N1CCc2cc(Br)cc(S(=O)(=O)N3CCCCCC3)c21 ?
PTK2B oligo ant: -1.1; Rev-RRE block: 3; DAT uptake mod: -0.0079; Cav3 T inh: -0.87; Measles CPE: 12

How did Cc1nnc2sc(-c3csc4c3CCCC4)nn12 do in these assays?
PTK2B oligo ant: -0.11; Rev-RRE block: 2; DAT uptake mod: 3.4*; Cav3 T inh: -2.3; Phagocyt inh: 0; Measles CPE: 4

How did CCCCCNCc1cccc(Br)c1 do in these assays?
PTK2B oligo ant: -0.83; Rev-RRE block: 0; DAT uptake mod: 0.33; Cav3 T inh: 0.26; Measles CPE: 11

Results for O=C(CSc1nccc(=O)[nH]1)c1ccccc1Br ?
PTK2B oligo ant: 0.3; Rev-RRE block: 12; DAT uptake mod: -0.65; Cav3 T inh: 0.043; Phagocyt inh: 0; Measles CPE: 30

How did Cc1ccc([N+](=O)[O-])cc1N(CC(=O)Nc1ccc(S(=O)(=O)Nc2cccc(C(F)(F)F)c2)cc1)S(C)(=O)=O do in these assays?
Phagocyt inh: -4; Measles CPE: 13

Results for CC(C)(C)NC(=O)CN(C(=O)Cn1nnc(-c2ccccc2F)n1)c1cccc2c1CCCC2 ?
PTK2B oligo ant: -0.66; Rev-RRE block: 3; DAT uptake mod: 1.4; Cav3 T inh: -3.1*; Measles CPE: 4

What do the screens show for `CCC(C)(C)NC(=O)/C=C/c1cccs1`?
PTK2B oligo ant: 0.98; Phagocyt inh: -7; Measles CPE: 8

How did N/C(=N\OC(=O)CCC1CCCC1)c1cccnc1 do in these assays?
Phagocyt inh: -5; Measles CPE: 21

What do the screens show for `Cc1ccc(C(=O)Nc2nc(C(C)(C)C)cs2)s1`?
PTK2B oligo ant: -1.9; Rev-RRE block: 10; DAT uptake mod: 0.36; Cav3 T inh: -4.8; Phagocyt inh: 2; Measles CPE: 4

Results for COc1ccc(CNC(=O)C(=O)NCC2OCCN2S(=O)(=O)c2cccs2)cc1 (configuration not stated) ?
DAT uptake mod: -0.2; Cav3 T inh: -4.9*; Measles CPE: 10

How did COc1cc(O)c(C(C)=O)c(CC(=O)O)c1 do in these assays?
DAT uptake mod: -0.74; Cav3 T inh: 0.82

What do the screens show for `COc1ccc(-c2cc(-c3ccc(OC)c(OC)c3)n[nH]2)c(O)c1`?
PTK2B oligo ant: -1.6; Rev-RRE block: 14; DAT uptake mod: 0.0039; Cav3 T inh: -0.044; Phagocyt inh: -1; Measles CPE: 13

Results for COc1ccc(CNC(=O)/C(C#N)=C2\N=C(NC(=O)c3cccs3)c3ccccc32)cc1 ?
Phagocyt inh: -5; Measles CPE: 6

Results for CCC(=O)N=c1sc2cc([N+](=O)[O-])ccc2n1CCOC ?
Measles CPE: 8

Results for COC(=O)/C(=N/Nc1ccccc1C)Sc1nnc(C(O)c2ccccc2)n1-c1ccccc1 (configuration not stated) ?
Phagocyt inh: -6; Measles CPE: 4
